The text below walks through data of the EternaBench riboswitch data.

This series relates to MS2 coat protein. As to the kind of experiment: apparent Kd, MS2 coat protein; higher = weaker binding; RNA-MaP array; FMN 200 µM where present. In outline: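 Each design was made on Illumina sequencing-chip clusters by stalled E. coli RNA polymerase and titrated with SNAP-549-labelled MS2 coat protein from 0.7 or 1.5 nM, doubling to 3 µM, in the absence and then the presence of constant ligand. The buffer was 100 mM Tris-HCl pH 7.5, 80 mM KCl, 4 mM MgCl2, BSA, DTT, yeast tRNA and Tween-20. The apparent Kd is the median of filtered per-cluster fits of binding curves, with green signal normalised to red-channel RNA signal and control-cluster median Fmax.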

Setting [1] is: designed as: ON switch for flavin mononucleotide, no ligand.
[2] abbreviates: ligand present: flavin mononucleotide, designed as: ON switch for flavin mononucleotide.
[3] abbreviates: designed as: OFF switch for flavin mononucleotide, no ligand.
The mark [4] stands for this setting: ligand present: flavin mononucleotide, designed as: OFF switch for flavin mononucleotide.

As a reminder, the apparent Kd is the concentration giving half-maximal binding under the conditions of the assay. Turning to “UUUGGGUGGCUGGAGGAUAUUCUAGUGGUUACAUGAGGAUCACCCAUGUGUCGCGCGGUACGCGAGGAGAAGGCUGGCGGCCGUU”, the “apparent Kd” value was determined as 135 nM under setting [1] and 35.1 nM under setting [2].

In the case of “GGGUACAUCGGAGGAUAUCAUGUAAAUACAUGAGGAUCACCCAUGUCGAUGGAGACAUCGGAUAUUGAGAAGGCCGAUGUACCG”, the “apparent Kd” value under setting [1] came to 18.7 nM and the “apparent Kd” value under setting [2] turned out to be 5.46 nM.

For the sequence “GUAAAUCAUGUAGGAUAUGCAUGGCGAAGCUACGCAGAAGGACAUGAGGAUCACCCAUGUCUGUCCGUCUGCGAACAGACGGAC”, the “apparent Kd” value came out at 23.4 nM under setting [3] and 174 nM under setting [4].

Regarding “CGUGCGUAUGUGAGGAUAUGCUGGUCCUUGGAUCGGCAGAAGGCACAUGAGGAUCACCCAUGUGGUGUCGUUCG”, the “apparent Kd” value reads like this: under setting [3], 219 nM; under setting [4], 31.6 nM.

For the sequence “GUCUGGCUAGGAUAUACAGAAUCCACGAGUCGGUUGCCCUGACAUGAGGAUCACCCAUGUAGAAGGAGCGAGAA”, the “apparent Kd” value is, setting by setting: under setting [3], 17.9 nM; under setting [4], 24.3 nM.

As to “AUACCACGAGGAUAUCGACUAUACCACAUGAGGAUCACCCAUGUUAUCCAUGUUUCGUUUCGAGAAGGCGUGGGUU”, the “apparent Kd” value under setting [3] came to 39.1 nM and the “apparent Kd” value under setting [4] came to 33.9 nM.

On to “ACAAGAUCAGGAUAUACAUGAGGAUCACCCAUGUAUAUCAAAAAGGGACUUUCUUAAUGUAGAAGGGAUCAUGU”, for which the “apparent Kd” value was determined as 14 nM under setting [3] and 12.7 nM under setting [4].

Regarding “UGUUGUAUUACAGGAUAUCUAUUGUUUUAAUUUAGAGAAGGGUAUUCACAUGAGGAUCACCCAUGUAUAUACGAGGAAGUUGUG”, the “apparent Kd” value was found to be 54 nM under setting [1] and 61 nM under setting [2].

Take “UAGGUGGAAGGAUAUACAUAUGGCCUAUGAGAUACUUCACGACAUGAGGAUCACCCAUGUAGAAGGUCUACCGU”: the “apparent Kd” value runs as follows: under setting [3], 17.9 nM; under setting [4], 39.4 nM.

Take “UUAACUCAUGUAGGAUAUGCAUGGCGAAGCUACGCAGAAGGACAUGAGGAUCACCCAUGUUCUAGCUACCGAGUUCGGUGGCAA”: the “apparent Kd” value was 92 nM under setting [3] and 272 nM under setting [4].

As to “UAAUUGUGAGGAUAUUCGUUUUACACGGAGACGUGUAGAACGGAGAAGGCACAUGAGGAUCACCCAUGUUCCUU”, the “apparent Kd” value by setting is: under setting [3], 18 nM; under setting [4], 100 nM.

As to “CCGACCUUGGCAGGAUAUAGACUCGAAGUUGAUCCCGCCGGUGGAGACAUGAGGAUCACCCAUGUCUAGAAGGGCCAGUCGAAA”, the “apparent Kd” value was determined as 16.2 nM under setting [3] and 72.9 nM under setting [4].

“GGAGCCGGCACUGAGGAUAUUCAUAUUAAAACAUGAGGAUCACCCAUGUAGGCCAGAAGGCCUUGGGAGAAGGCAGGUCGACUCG”: the “apparent Kd” value under setting [1] was 406 nM and the “apparent Kd” value under setting [2] was 28.9 nM.

In the case of “CUUUAGUGAGGAUAUCGGUAGUAAUACAAUAGUAUUACUACUGAGAAGGCACAUGAGGAUCACCCAUGUUCCUC”, the “apparent Kd” value under setting [3] amounted to 29.9 nM and the “apparent Kd” value under setting [4] was determined as 233 nM.

On to “AAAAUCUAUUGAGGAUAUUCAUACACUACAUACGGAGAAGGCAAACAAUCAUGAGGACAUGAGGAUCACCCAUGUUGUGACCAU”, for which the “apparent Kd” value amounted to 23.4 nM under setting [1] and 20 nM under setting [2].

“AUUAUUUAGUGAGGAUAUACAGAUAAAGAGAUUGUAGAAGGCACUUUCCUCAGGACAUGAGGAUCACCCAUGUGUUAAUAAGAU”: the “apparent Kd” value runs as follows: under setting [3], 72.5 nM; under setting [4], 267 nM.

Turning to “UUGGACGUCGUAGGAUAUGUAGGAUAUUCCUACAUGAGGAUCACCCAUGUUGACAUGGAAGAAGGAGAGAAGGACGAUGUCCAU”, the “apparent Kd” value by setting is: under setting [1], 308 nM; under setting [2], 354 nM.

Turning to “AAGUCGUGAGGAUAUACAUGGAUAUACAUUUAUGUAAAACUACAUGAGGAUCACCCAUGUAGAAGGCACGAAUA”, the “apparent Kd” value runs as follows: under setting [3], 50.7 nM; under setting [4], 128 nM.

For the sequence “AGCUAGAGAGGAUAUACGUGGAAAAAAAAAGUCUGAUCCCUACAUGAGGAUCACCCAUGUAGAAGGCUCUGGCA”, the “apparent Kd” value was determined as 30.9 nM under setting [3] and 15.1 nM under setting [4].

As to “UGUUGUAUUACAGGAUAUCUAGUGUUUUUAUUUAGAGAAGGGUAUUCACAUGAGGAUCACCCAUGUAUAUACGAGGAAGUUGUG”, the “apparent Kd” value under setting [1] turned out to be 55.9 nM and the “apparent Kd” value under setting [2] is 61.2 nM.
